Measurements published in article PMC3705663 (The Indian Journal of Medical Research, 2013).

Key:
HIV-1 protease = HIV-1 protease (Human immunodeficiency virus type 1 group M subtype B, UniProt P04585); assay: Protease assay; assay type: biochemical; conditions: reference control saquinavir 1 μM
In short: (§1)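 Enzyme inhibition was measured with a commercial kit for each enzyme, following the manufacturer's instructions. Inhibition values are mean ± SEM of three independent experiments.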

HIV-1 NL4.3 [1] = assay: Inhibition of HIV infection in TZM-bl cells-based assay; assay type: cell-based
In short: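 TZM-bl cells (HeLa-derived, CD4/CCR5/CXCR4, LTR-driven luciferase) were seeded at 4 × 10^4/well overnight. HIV-1 NL4.3 (MOI 0.05) was pretreated with test compound for 1 h at 37°C, added to cells in duplicate for 4 h, then washed off with cold PBS. Cells were cultured 48 h in fresh medium with compound, lysed by freeze-thaw and read for luciferase. AZT served as positive control. % inhibition was taken versus untreated infected cells; IC50 by nonlinear fit.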

HIV-1 NL4.3 [2] = assay: Inhibition of HIV infection in CEM-GFP cells-based assay; assay type: cell-based
In short: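 CEM-GFP cells (CD4+ T-lymphocytic line, GFP under HIV-1 LTR) were infected with HIV-1 NL4.3 at MOI 0.05. They were then plated at 2.0 × 10^5/well with varying test compound concentrations for up to 8 days. AZT served as positive control and solvents as negative controls. Cell lysates were read for GFP fluorescence (ex 485/em 520 nm). % inhibition was taken versus untreated infected cells, and IC50 was obtained by nonlinear curve fitting.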

HIV = conditions: from other plant sources; cited from earlier work
HIV-1 integrase = HIV-1 integrase (Human immunodeficiency virus type 1 group M subtype B, UniProt P04585); assay: Integrase assay; assay type: biochemical; conditions: tested upto 50 μg/ml; positive control sodium azide; data not shown
In short: as §1

HIV integrase = conditions: previous study; cited from earlier work
HIV-1 RT = HIV-1 RT (Human immunodeficiency virus type 1 group M subtype B, UniProt P04585); assay: Reverse transcriptase assay; assay type: biochemical; conditions: reference control nevirapine 1 μM
In short: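 HIV-1 reverse transcriptase inhibition was measured with a commercial RT assay kit following the manufacturer's protocol. Data are mean ± SEM of three independent experiments.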

| SMILES | inhibition of HIV-1 protease activity (in words) (HIV-1 protease; listed as ellagic acid) | inhibition of HIV-1 protease activity (in words) (HIV-1 protease; listed as ellagic acid (compound G)) | anti-HIV activity (in words) (HIV-1 NL4.3 [1]) | anti-HIV activity (in words) (HIV-1 NL4.3 [2]) | anti-HIV activity (in words) (HIV) | inhibition of HIV-1 integrase activity (in words) (HIV-1 integrase) | HIV integrase inhibitory activity (in words) (HIV integrase) | inhibition of HIV-1 RT activity (in words) (HIV-1 RT) |
| --- | --- | --- | --- | --- | --- | --- | --- | --- |
| O=c1oc2c(O)c(O)cc3c(=O)oc4c(O)c(O)cc1c4c23 [Ellagic acid (G), ellagic acid] | inhibited the HIV-1 protease activity | dose-dependent inhibition | consistent anti-HIV activity | consistent anti-HIV activity | reported for their anti-HIV activity | did not show any significant inhibition | shown to have HIV integrase inhibitory activity |  |
| O=C(O)c1cc(O)c(O)c(O)c1 [Gallic acid (F), gallic acid] |  |  | potent anti-HIV activity | potent anti-HIV activity | reported for their anti-HIV activity | did not show any significant inhibition |  | dose dependent inhibition |
| C[C@@H]1O[C@@H](OC[C@H]2O[C@@H](Oc3c(-c4ccc(O)c(O)c4)oc4cc(O)cc(O)c4c3=O)[C@H](O)[C@@H](O)[C@@H]2O)[C@H](O)[C@H](O)[C@H]1O [Rutin (E), rutin] |  |  | did not show any significant anti-HIV activity | did not show any significant anti-HIV activity |  |  |  |  |
